Compound activity as filed in PubChem.
Only some compounds are listed: those with a hit (about 1.4% of all), similar ones and a draw of the others.
iPSC survival up: hiPSC single-cell survival enhancement; ATPlite luminescence; 100% = ROCK inhibitor wells, 0% = DMSO; survival enhancement, % at 20 µM; 360,000 compounds, 0.044% hits; AID 602274; in the data active means survival enhancement above about 18%;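 further: cells exposed to compounds for 16 hours before the ATP read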
MT1-MMP act inh: MT1-MMP (human) activation inhibition | P50281 | HT1080 RFP-PRO-GFP cells, GFP/RFP ratio fluorescence, overnight; percent of plate control window, DMSO zero | GFP/RFP ratio change, % at 20 µM | 360,000 compounds, 0.061% hits | AID 651647;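 active means GFP/RFP ratio change of at least 30% with cell ATP level not reduced by more than half and red fluorescence within 50% of control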
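Test system: HT1080 cells expressing an RFP-PRO-GFP fluorescent reporter construct / Compound dosing: single-point 20 µM compound, 1% DMSO / Schedule: cells overnight before dosing, compound overnight, 37 °C, 5% CO2 / Evaluation: GFP/RFP fluorescence ratio / Control set: DMSO and RFP-L50D-GFP cell wells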
NRP1-CendR mod: modulators of CendR peptide binding to human neuropilin-1 | FAM-RPARPAR peptide binding to NRP-1, fluorescence polarization | inhibition, % at 25 µM | 360,000 compounds, 0.85% hits;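 active means inhibition or corrected inhibition above about 18%, plus a signal ratio from 0.5 to 1.5, limit read from the data, passing the limit was not always enough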
Target sequence (O14786 whole entry, looked up): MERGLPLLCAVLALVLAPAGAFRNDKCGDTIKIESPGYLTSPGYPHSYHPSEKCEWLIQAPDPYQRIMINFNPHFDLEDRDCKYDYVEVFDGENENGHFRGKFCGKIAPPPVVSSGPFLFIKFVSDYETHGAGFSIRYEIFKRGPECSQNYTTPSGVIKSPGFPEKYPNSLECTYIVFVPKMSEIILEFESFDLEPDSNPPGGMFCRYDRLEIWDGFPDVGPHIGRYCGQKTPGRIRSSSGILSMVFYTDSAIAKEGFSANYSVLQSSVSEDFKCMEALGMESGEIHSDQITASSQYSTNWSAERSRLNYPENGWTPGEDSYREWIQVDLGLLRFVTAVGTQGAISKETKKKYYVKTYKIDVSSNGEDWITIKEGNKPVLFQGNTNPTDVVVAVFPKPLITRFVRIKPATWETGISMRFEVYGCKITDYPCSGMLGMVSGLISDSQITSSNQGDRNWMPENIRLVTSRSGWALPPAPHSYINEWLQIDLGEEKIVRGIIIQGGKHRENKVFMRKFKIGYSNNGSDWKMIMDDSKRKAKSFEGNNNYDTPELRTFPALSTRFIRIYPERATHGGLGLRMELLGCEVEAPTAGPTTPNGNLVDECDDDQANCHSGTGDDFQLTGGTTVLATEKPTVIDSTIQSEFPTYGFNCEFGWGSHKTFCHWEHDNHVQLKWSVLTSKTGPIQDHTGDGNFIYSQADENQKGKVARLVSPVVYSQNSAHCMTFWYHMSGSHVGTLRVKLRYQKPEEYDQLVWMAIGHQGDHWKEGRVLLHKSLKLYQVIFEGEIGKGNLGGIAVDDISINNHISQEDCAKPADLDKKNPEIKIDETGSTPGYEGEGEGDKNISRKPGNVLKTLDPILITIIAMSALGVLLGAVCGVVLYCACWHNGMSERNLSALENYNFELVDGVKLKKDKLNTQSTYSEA
SKN-1 inh: C. elegans SKN-1 inhibition; inhibition, % at 21.8 µM; AID 624304; 360,000 compounds, 0.49% hits; C. elegans VP596 Pgst-4::GFP/RFP ratio, acrylamide-induced, 24 h;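 active means interference check ratio from 0.5 to 1.5 plus GFP to RFP signal ratio inhibition reaching or exceeding a fixed threshold, cut at about 30% in these data, passing the limit was not always enough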
* hit, by the source's call.

SMILES	iPSC survival up	MT1-MMP act inh	NRP1-CendR mod	SKN-1 inh
COC(=O)C1=C(c2ccc(OC(F)(F)F)cc2)C[C@@H]2CC[C@H]1N2C(=O)NCCOc1ccccc1	0	1	2	-4
Cn1c(O)c(/C=N/NC(=O)c2ccncc2)c(=O)[nH]c1=S	-1	10	-66	42*
COC(=O)C1=C(c2ccc(-c3ccccc3)c(F)c2)C[C@@H]2CC[C@H]1N2C(=O)N1CCC(C)CC1	3	-4	25*	4
COC(=O)C1=C(c2cccc(C#N)c2)C[C@@H]2CC[C@H]1N2C(=O)NC1CCCCC1	-1	1	4	0
CCN1CC=C(c2c[nH]c3ccccc23)CC1	-2	-6	31*	-11
C=CCn1c(O)c(C(CC)=NCCC2=CCCCC2)c(=O)[nH]c1=O	15	4	30*	7
C=CCNC(=S)Nc1ccc(OC(=O)Nc2ccc(Cl)c(Cl)c2)cc1	-1	1	9	3
CC(=O)Nc1ccc(OCCF)cc1	-2	6	26*	-4
CN1/C(=C\C=C2C(=O)NC(=O)NC2=O)C(C)(C)c2ccccc21	0	-136	60	0
CN(C)c1ccc(C=C2C(=O)NC(=O)NC2=O)cc1	0	0	-7	13
C/C(=C\c1ccc(N(C)C)cc1)[N+](=O)[O-]	1	-17	-2	42*
COc1cc(N2CCOCC2)ccc1/C=C1\C(=O)NC(=O)N(Cc2cccs2)C1=O	-1	12	-38	27
O=C1NCN(c2ccccc2)C12CCN(C(c1nnnn1C1CCCC1)C1CC1)CC2 (centres undefined)	-4	-3	7	-2
CC1(C)N(O)C2CCCCC2N1O (centres undefined)	-2	0	-11	-3
C=C[C@@H]1C2=CCOC(=O)C2=CO[C@H]1O[C@@H]1O[C@H](CO)[C@@H](O)[C@H](O)[C@H]1O	-3	-12	24*	-13
CC(=O)N1CC(=O)Nc2ccc(Br)cc2C1c1ccc(F)cc1 (centres undefined)	0	0	-2	6
O=C(Nc1ccc(Cl)c(Cl)c1)c1ccco1	0	1	7	42*
COC(=O)C1=C(c2ccccc2)C[C@@H]2CC[C@H]1N2C	-2	2	25*	-4
C=CC[N+]1(C)C2CCC1CC(O)C2 (centres undefined)	-2	4	21*	1
O=c1[nH]c(O)c(N=Nc2cc([N+](=O)[O-])ccc2O)c(=O)[nH]1	-2	58	-1	50*
Cc1[nH]c2ccccc2c1C(=O)CN1CC=C(c2ccccc2)CC1	-1	-5	-3	-9
CC1(C)CC(N(CCc2ccccc2)Cc2ccccc2)CCO1 (centres undefined)	-1	-2	0	-8
O=C(N/N=C/c1c(O)n(Cc2ccccc2)c(=O)[nH]c1=O)c1ccncc1	-1	-12	-51	-11
COc1ccc(CN2CC=C(c3ccc(F)cc3)CC2)cc1Br	0	0	-2	19
O=C1CN(C(=O)COC(=O)Cc2ccccc2)c2ccccc2N1	0	-1	10	7
SMILES	iPSC survival up	MT1-MMP act inh	NRP1-CendR mod	SKN-1 inh
CCCC12CN3CCN(C1)CC(CCC)(C3)C2=O	0	-5	19	10
COC(=O)C1=C(c2cccc(OCc3ccccc3)c2)C[C@@H]2CC[C@H]1N2C	0	0	7	11
CN(C)c1ccc(/C=C/[N+](=O)[O-])cc1	-3	3	-18	40*
CC(=O)c1ccc2c(c1)C1C(Cl)C(Sc3ccccc3[N+](=O)[O-])CC1C(c1ccccc1[N+](=O)[O-])N2 (centres undefined)	3	-12	-26	42*
C#C[C@@]1(O)CCC2C3CCC4=C/C(=N/OCC(=O)NC(C(=O)O)C(C)O)CC[C@]4(C)C3CC[C@@]21C (some centres undefined)	0	4	3	-5
CCOC(=O)N1CCC(NC(=O)CCc2nc(C3=CCN(C)CC3)no2)CC1	2	-1	-1	5
COC(=O)CCCC(NC(=S)N1CC2C[C@@H](C1)Cn1c2cccc1=O)C(=O)OC (some centres undefined)	0	2	5	13
CN1CC=C2C(C#N)=C(N)C(C#N)(C#N)C(c3ccncc3)C2C1 (centres undefined)	-1	-34	49	40*
CCOC(=O)[C@]1(C#N)[C@@H]2C=CC(C(C)=O)=CN2[C@@H](C(N)=O)[C@@H]1c1ccsc1	-1	-16	-13	31
O=C(c1cccnc1)N1Cc2ccccc2-n2nncc2C1	3	6	-3	-10
Clc1ccc(-c2nc3ccc(Cl)cn3c2CN2CCOCC2)cc1	1	2	50*	2
O=C(Nc1ccc(OC(=O)N2CCCC2)cc1)N1CCOCC1	4	5	2	38*
NC(N)=N/N=C/c1ccc(N(c2ccccc2)c2ccccc2)cc1	-1	-28	25*	-6
COC(=O)C1=C(c2cccc(C#N)c2)C[C@@H]2CC[C@H]1N2C(=O)NC(C)C	3	1	22*	11
CCCOc1ccccc1OCC(=O)N1CCN(CC(=O)N2CCOCC2)CC1	0	1	7	2
Clc1ccc(-c2nc3ccc(Cl)cn3c2CN2CCCCC2)cc1	2	-5	-4	5
Cn1cc(C(=O)OCC(=O)Nc2ccccc2Cl)c2ccccc21	0	3	9	12
O=C(/C=C/c1c[nH]c2ccccc12)c1c(O)n(CCc2ccccc2)c(=O)[nH]c1=O	-1	-129	133	40*
CCCNC(=O)N1[C@H]2CC[C@@H]1C(C(=O)OC)=C(c1ccc(OC(F)(F)F)cc1)C2	-4	5	29*	13
CC12CCCCC1N(O)CN2O (centres undefined)	2	7	23*	1
CC(=O)N1CC(=O)Nc2ccc(F)cc2C1c1ccccc1 (centres undefined)	0	-1	-5	15
CCN(CC)c1ccc(CN2CC=C(c3ccc(F)cc3)CC2)cc1	-1	-2	20*	-9
COc1cc(N2CCOCC2)ccc1/C=C1\C(=O)NC(=O)N(Cc2ccc3c(c2)OCO3)C1=O	2	-22	-46	41*
Cn1cc(C(=O)OCC(=O)Nc2ccccc2)c2ccccc21	0	6	21*	-1
CC1=Nc2ccccc2/C1=C/c1c(O)[nH]c(=O)[nH]c1=O	0	-8	-6	36*
COc1ccccc1Cn1c(SCC#N)nc2cc(C(=O)N3CCC4(CC3)OCCO4)ccc2c1=O	1	-4	-2	-9
O=c1ccc2cc(OC3O[C@H](CO)[C@@H](O)[C@H](O)[C@H]3O)c(O)cc2o1 (some centres undefined)	0	4	-9	10
CCCC1=C(C(=O)OCC)C2(C(=O)Nc3ccccc32)C(C#N)=C(N)O1 (centres undefined)	-1	2	2	2
CC1(C)OC(c2ccccc2)=C/C(=C/C=C2C(=O)NC(=O)NC2=O)O1	0	-126	-2	46*
